# How the values were obtained:
# [1] = test system: intracellular reactive oxygen species (ROS) in HPAepiC cells; assay: Intracellular ROS measurement with DCFH-DA after H2O2; assay type: cell-based; settings: 50 μM H2O2 in HPAepiC cells; 10 μM ebselen/EBs, NAC 10 mM
# Procedure, shortened: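 HPAepiC cells were cultured 24 h in 35-mm dishes, exposed to 50 μM H₂O₂ for 1 h and washed three times. They were then given 10 μM test compound for 24 h, with 10 mM NAC as positive control. Cells were loaded with 10 μM DCFH-DA for 30 min at 37 °C in the dark, washed with PBS and imaged confocally (Ex 488 nm, Em 520–570 nm). Relative fluorescence intensity was scored.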
# SARS-CoV-2 Mpro [2] = target: T1, SARS-CoV-2 Mpro (Severe acute respiratory syndrome coronavirus 2, UniProt P0DTD1); assay type: binding
# SARS-CoV-2 Mpro [3] = target: T1, SARS-CoV-2 Mpro; assay: HPLC assay for inhibition of Mpro; assay type: biochemical; settings: 0.3 μM compound, Mpro 0.2 μM; about 70% hydrolysis with Mpro alone
# SARS-CoV-2 Mpro [4] = target: T1, SARS-CoV-2 Mpro; assay: biochemical; settings: read-out: %Inhibition @0.3 μM
# HPAepiC cells = assay: ROS-induced cell death; assay type: cell-based; settings: 50 μM H2O2 in HPAepiC cells; 10 μM ebselen/EBs, NAC 10 mM, 24 h
# Procedure, shortened: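 HPAepiC cells were exposed to 50 μM H₂O₂ for 1 h, then washed three times with fresh medium. Medium with 10 μM test compound or 10 mM NAC was added for 24 h before cell death was assessed.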
# SARS-CoV-2 virus = assay type: cell-based; settings: read-out: IC50 of inhibition of SARS-CoV-2 viral replication
smiles,measurement,setting,value
O=c1c2ccccc2[se]n1-c1ccccc1 [Ebselen],intracellular ROS level (DCFH-DA fluorescence),[1],dramatically decreased
same,covalent binding to Mpro (peptide modified),SARS-CoV-2 Mpro [2],identified to bind to ebselen
same,substrate hydrolysis,SARS-CoV-2 Mpro [3],30%
same,inhibition at 0.3 µM,SARS-CoV-2 Mpro [4],61.2 ± 0.76%
same,ROS induced cell death,HPAepiC cells,dramatically decreased
same,IC50,SARS-CoV-2 virus,24.6 µM
"CC(=O)N[C@@H](CS)C(=O)O [NAC, N-Acetyl-L-cysteine]",intracellular ROS level (DCFH-DA fluorescence),[1],scavenged the intracellular ROS
same,ROS induced cell death,HPAepiC cells,reversed the cytotoxicity induced by ROS

# Reference: article PMC8556866 (Bioorganic Chemistry, 2021)
